Where “and” joins values, the source holds several entries; their conditions need not be identical. Identical values can stand only once.
Assays:
[1] = species on record: Rattus norvegicus; test: Ability to inhibit rat adenylate kinase II, activity expressed as Maximum velocity; type: ADME
Method in brief: (§1)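 Coupled spectrophotometric assay (pyruvate kinase/lactate dehydrogenase, NADH oxidation) in 0.1 M Tris-HCl pH 7.6 with 2 mM MgSO4, 0.12 M KCl, 0.31 mM PEP, 0.38 mM NADH and 0.25 mM AMP. Derivatives were added as 1:1 Mg complexes. KM was obtained from linear Lineweaver-Burk plots using five or more substrate levels spanning 0.5–4.0 × KM. Inhibition was typed as competitive or noncompetitive versus ATP.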

[2] = species on record: Rattus norvegicus; test: Ability to inhibit rat adenylate kinase III, activity expressed as Maximum velocity; type: ADME; conditions: in vitro; method in brief: as §1
[3] = target: T1, GTP:AMP phosphotransferase AK3, mitochondrial (Rattus norvegicus, UniProt P29411); test: Ability to inhibit rat adenylate kinase III, activity expressed as Inhibition constant; Competitive inhibition; method in brief: as §1
[4] = target: Adenylate kinase 2, mitochondrial (Rattus norvegicus, UniProt P29410); test: Ability to inhibit rat adenylate kinase II, activity expressed as Inhibition constant; method in brief: as §1
[5] = target: Adenylate kinase (Escherichia coli) (UniProt P69441); test: Ability to inhibit Escherichia coli adenylate kinase II activity expressed as half maximal velocity
[6] = system: Escherichia coli; test: Ability to inhibit Escherichia coli adenylate kinase II, activity expressed as Maximum velocity; type: ADME; conditions: in vitro; method in brief: as §1
[7] = system: Escherichia coli; test: Ability inactivate Escherichia coli adenylate kinase was determined, after exposing enzyme to mM levels of MgATP at pH 7.6
Method in brief: (§2)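 E. coli B enzyme, partially purified 27-fold (fraction IV), exposed 6 h at 22 °C, pH 7.6, to the Mg2+ 1:1 complex of the ATP derivative in the Tris/MgSO4/KCl reaction buffer, with or without MgATP. Aliquots withdrawn at intervals and assayed spectrophotometrically with 1 mM ATP. Activity was compared with controls lacking the derivative. Read-out is % inactivation after 6 h.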

[8] = system: Escherichia coli; test: Ability to inhibit Escherichia coli adenylate kinase II activity expressed as Maximum velocity; type: ADME
Method in brief: (§3)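 E. coli B adenylate kinase, partially purified 27-fold (streptomycin, ammonium sulfate fractionation, DEAE-cellulose; fraction IV). ATP derivatives tested as 1:1 Mg²⁺ complexes as phosphate donor. Coupled PK/LDH NADH-oxidation spectrophotometric assay in 0.1 M Tris-HCl pH 7.6 with 2 mM MgSO₄, 0.12 M KCl, 0.31 mM PEP, 0.38 mM NADH and 0.25 mM AMP. Constants came from linear Lineweaver-Burk plots of initial velocity, using ≥5 substrate levels across 0.5–4.0 × KM.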

[9] = system: Escherichia coli; test: Ability to inhibit Escherichia coli adenylate kinase II activity expressed as half maximal velocity; type: ADME, organism-based; conditions: in vivo; method in brief: as §3
[10] = species on record: Rattus norvegicus; test: Ability to inhibit rat adenylate kinase III, activity expressed as half-maximal velocity; type: ADME; method in brief: as §1
[11] = species on record: Rattus norvegicus; test: Ability to inhibit rat adenylate kinase II, activity expressed as half-maximal velocity; type: ADME; conditions: in vitro; method in brief: as §1
[12] = target: Adenylate kinase (Escherichia coli) (UniProt P69441); test: Ability to inactivate adenylate kinase was determined, after exposing enzyme to mM levels of MgATP at pH 7.6
[13] = system: Escherichia coli; test: Ability to inactivate Escherichia coli adenylate kinase after exposing enzyme to 0 mM levels of MgATP at concentration of 11.8 mM, pH 7.6; method in brief: as §2
[14] = species on record: Rattus norvegicus; test: Ability of the 1.42 mM compound to inactivate rat muscle adenylate kinase was determined, after exposing enzyme to 2.2 mM levels of ATP activity expressed as percent loss of inactivation
Method in brief: (§4)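 Rat muscle enzyme preincubated at 22 °C with the 1:1 Mg2+ complex of the derivative, alone or with added AMP or ATP. Aliquots were assayed at intervals in the coupled system containing 1 mM ATP, alongside controls lacking the derivative. Half-time of inactivation was taken from pseudo-first-order plots, or % activity loss at 5–6 h was reported.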

[15] = target: T1, GTP:AMP phosphotransferase AK3, mitochondrial; test: Ability to inhibit rat adenylate kinase III, activity expressed as Inhibition constant; method in brief: as §1
[16] = system: Escherichia coli; test: Ability to inactivate adenylate kinase was determined, after exposing enzyme to mM levels of MgATP at pH 7.6 at a concentration of 9.9; method in brief: as §2
[17] = species on record: Rattus norvegicus; test: Ability of to inactivate rat muscle adenylate kinase was determined activity expresses as Percent loss of inactivation; method in brief: as §4
[18] = system: Escherichia coli; test: Ability to inactivate adenylate kinase was determined, after exposing enzyme to mM levels of MgATP at pH 7.6 at a concentration of 9.7; method in brief: as §2
[19] = system: Escherichia coli; test: Ability to inactivate adenylate kinase was determined, after exposing enzyme to mM levels of MgATP at pH 7.6 at a concentration of 26.0; method in brief: as §2
[20] = target: Adenylate kinase 2, mitochondrial (Rattus norvegicus) (UniProt P29410); test: Ability to inhibit rat adenylate kinase II, […]
Method in brief: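 Rat adenylate kinase isozyme II. ATP derivatives were used as 1:1 Mg²⁺ complexes and varied against ATP as phosphate donor. Coupled PK/LDH NADH-oxidation spectrophotometric assay in 0.1 M Tris-HCl pH 7.6 with 2 mM MgSO₄, 0.12 M KCl, 0.31 mM PEP, 0.38 mM NADH and 0.25 mM AMP. Inhibition type was assigned as competitive or noncompetitive with respect to ATP from initial-velocity kinetics.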

[21] = system: Adenylate kinase, muscle isozyme (Rattus norvegicus); test: Ability of the 1.14 mM compound to inactivate rat muscle adenylate kinase was determined, after exposing enzyme to 0 mM levels of MgATP, activity expressed as percent loss of inactivation
[22] = system: Adenylate kinase, muscle isozyme (Rattus norvegicus); test: Ability of the 0.094 mM compound to inactivate rat muscle adenylate kinase was determined, after exposing enzyme to 1.4 mM levels of ATP activity expressed as % loss of inactivation
[23] = target: Adenylate kinase (Escherichia coli) (UniProt P69441); test: Ability of the 9 mM compound to inactivate adenylate kinase was determined, after exposing enzyme to 0 mM levels of MgATP in 6 h at 22 degree C
[24] = system: Escherichia coli; test: Ability to inactivate Escherichia coli adenylate kinase after exposing enzyme to 0 mM levels of MgATP at concentration of 8.1 mM, pH 7.6; method in brief: as §2
[25] = system: Escherichia coli; test: Ability of 13.2 mM compound to inactivate Escherichia coli adenylate kinase was determined, after exposing enzyme to 0 mM levels of MgATP after 6 hr at 22 degree C; method in brief: as §2
[26] = system: Escherichia coli; test: Ability of 13.2 mM compound to inactivate Escherichia coli adenylate kinase was determined, after exposing enzyme to 10.7 mM levels of MgATP after 6 hr at 22 degree C; method in brief: as §2
[27] = system: Escherichia coli; test: Ability to inactivate Escherichia coli adenylate kinase after exposing enzyme to 0 mM levels of MgATP at concentration of 13.5 mM, pH 7.6; method in brief: as §2
[28] = system: Escherichia coli; test: Ability to inactivate Escherichia coli adenylate kinase after exposing enzyme to 0 mM levels of MgATP at concentration of 4.5mM, pH 7.6 for 6 h; type: functional; method in brief: as §2
[29] = species on record: Rattus norvegicus; test: Ability of the 1.10 mM compound to inactivate rat muscle adenylate kinase was determined, after exposing enzyme to 2.2 mM levels of ATP activity expressed as percent loss of inactivation; method in brief: as §4

CN(CCCCCCN(C)c1ncnc2c1ncn2[C@@H]1O[C@H](COP(=O)(O)OP(=O)(O)OP(=O)(O)O)[C@@H](O)[C@H]1O)C(=O)CCCCCCNC(=O)CI
Vmax [1]: 0%
Vmax [2]: 0%
Ki [3]: 2200 µM
Ki [4]: 1800 µM
Inactivation [5]: 0%

CC(=O)NCCCCCCNc1nc2c(N)ncnc2n1C1O[C@H](COP(=O)(O)OP(=O)(O)OP(=O)(O)O)[C@@H](O)[C@H]1O (stereo partly drawn)
Vmax [6]: 0%

CN(CCCCN(C)c1ncnc2c1ncn2[C@@H]1O[C@H](COP(=O)(O)OP(=O)(O)OP(=O)(O)O)[C@@H](O)[C@H]1O)C(=O)CCCCCCNC(=O)CI
Vmax [1]: 0%
Vmax [2]: 0%
Inactivation [7]: 2%
Vmax [8]: 0%
Ki [3]: 2100 µM
Ki [4]: 1600 µM

Nc1ncnc2c1nc(NCCCCCCNC(=O)CI)n2[C@@H]1O[C@H](COP(=O)(O)OP(=O)(O)OP(=O)(O)O)[C@@H](O)[C@H]1O
Ki [4]: 300 µM

Nc1ncnc2c1ncn2[C@@H]1O[C@H](COP(=O)(O)OP(=O)(O)OP(=O)(O)O)[C@@H](O)[C@H]1O [ADENOSINE TRIPHOSPHATE]
Vmax [1]: 100%
Vmax [2]: 100%
Km [9]: 60 µM
Vmax [8]: 100%
Km [10]: 90 µM
Km [11]: 90 µM

O=C(CI)NCCCCCCCCNc1ncnc2c1ncn2[C@@H]1O[C@H](COP(=O)(O)OP(=O)(O)OP(=O)(O)O)[C@@H](O)[C@H]1O
Vmax [1]: 5%
Vmax [2]: 6%
Inactivation [12]: 12%
Km [10]: 1100 µM
Km [11]: 400 µM

CN(CCCN(C)C(=O)CCCNc1ncnc2c1ncn2[C@@H]1O[C@H](COP(=O)(O)OP(=O)(O)OP(=O)(O)O)[C@@H](O)[C@H]1O)C(=O)CCCNC(=O)CI
Inactivation [13]: 0%

CN(CCCCCCN(C)c1ncnc2c1ncn2[C@@H]1O[C@H](COP(=O)(O)OP(=O)(O)OP(=O)(O)O)[C@@H](O)[C@H]1O)C(=O)CCCCCNC(=O)CI
Vmax [1]: 0%
Vmax [2]: 0%
Ki [3]: 2400 µM
Ki [4]: 1900 µM
Inactivation [5]: 1%

NCCCCCNc1ncnc2c1ncn2C1O[C@H](COP(=O)(O)OP(=O)(O)OP(=O)(O)O)[C@@H](O)[C@H]1O (stereo partly drawn)
Vmax [6]: 0%

O=C(CI)NCCCC(=O)NCCCCCCNc1ncnc2c1ncn2[C@@H]1O[C@H](COP(=O)(O)OP(=O)(O)OP(=O)(O)O)[C@@H](O)[C@H]1O
Loss of inactivation [14]: 0%

O=C(CI)NCCNc1ncnc2c1ncn2[C@@H]1O[C@H](COP(=O)(O)OP(=O)(O)OP(=O)(O)O)[C@@H](O)[C@H]1O
Vmax [1]: 5%
Vmax [2]: 2%
Km [10]: 400 µM
Km [11]: 1600 µM
Ki [15]: 5900 µM

O=C(CI)NCCCCCCNc1ncnc2c1ncn2[C@@H]1O[C@H](COP(=O)(O)OP(=O)(O)OP(=O)(O)O)[C@@H](O)[C@H]1O
Inactivation [16]: 25%
Loss of inactivation [17]: 8%
Inactivation [18]: 25%
Inactivation [19]: 46% and 47%

NC(=O)CI
Loss of inactivation [20]: 0%

CC(=O)NCCCCCCCCNc1ncnc2c1ncn2C1O[C@H](COP(=O)(O)O)[C@@H](O)[C@H]1O (stereo partly drawn)
Loss of inactivation [21]: 0%

NCCCCCCNc1nc2c(N)ncnc2n1C1O[C@H](COP(=O)(O)OP(=O)(O)OP(=O)(O)O)[C@@H](O)[C@H]1O (stereo partly drawn)
Vmax [6]: 0%

O=C(CI)NCCCCCCCCNc1ncnc2c1ncn2C1O[C@H](CO)[C@@H](O)[C@H]1O (stereo partly drawn)
Loss of inactivation [22]: 30%

CN(CCCN(C)C(=O)CCCCNc1ncnc2c1ncn2[C@@H]1O[C@H](COP(=O)(O)OP(=O)(O)OP(=O)(O)O)[C@@H](O)[C@H]1O)C(=O)CCCCNC(=O)OCc1ccccc1
Vmax [6]: 0%

O=C(CI)NCCCCNc1ncnc2c1ncn2[C@@H]1O[C@H](COP(=O)(O)OP(=O)(O)OP(=O)(O)O)[C@@H](O)[C@H]1O
Inactivation [23]: 2%

O=C(CI)NCCCCCCC(=O)NCCCCCCNc1ncnc2c1ncn2[C@@H]1O[C@H](COP(=O)(O)OP(=O)(O)OP(=O)(O)O)[C@@H](O)[C@H]1O
Inactivation [24]: 4%

O=C(CI)NCCCCCNc1ncnc2c1ncn2[C@@H]1O[C@H](COP(=O)(O)OP(=O)(O)OP(=O)(O)O)[C@@H](O)[C@H]1O
Vmax [1]: 21%
Vmax [2]: 9%
Inactivation [25]: 37%
Km [10]: 400 µM
Km [11]: 1000 µM
Inactivation [26]: 36%
Ki [3]: 6200 µM

O=C(CI)NCCCCCC(=O)NCCCCNc1ncnc2c1ncn2[C@@H]1O[C@H](COP(=O)(O)OP(=O)(O)OP(=O)(O)O)[C@@H](O)[C@H]1O
Inactivation [27]: 5%

O=C(CI)NCCCCCCCNc1ncnc2c1ncn2[C@@H]1O[C@H](COP(=O)(O)OP(=O)(O)OP(=O)(O)O)[C@@H](O)[C@H]1O
Inactivation [28]: 7%
Loss of inactivation [29]: 20%

— ChEMBL document CHEMBL1122037, “Use of adenine nucleotide derivatives to assess the potential of exo-active-site-directed reagents as species- or isozyme-specific enzyme inactivators. 4. Interactions of adenosine 5'-triphosphate derivatives with adenylate kinases from Escherichia coli and rat tissues” (J Med Chem, 1982)
